ChEMBL document CHEMBL1143670, “An adamantyl-substituted retinoid-derived molecule that inhibits cancer cell growth and angiogenesis by inducing apoptosis and binds to small heterodimer partner nuclear receptor: effects of modifying its carboxylate group on apoptosis, proliferation, and protein-tyrosine phosphatase activity” (J Med Chem, 2007)
Activity calls are given as the source filed them. No cut-off for these calls is given here.

Key:
[1] = Growth inhibition of retinoid-resistant H292 cells at 1 uM relative to control; assay type: functional; details: Homo sapiens, NCI-H292
Summary of the method: (§1)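 Cells seeded at 2 × 10^3 per well for H292 and DU-145 (RPMI-1640, 10% FBS) or 4 × 10^3 for MDA-MB-231 (DMEM, 10% FBS), 37 °C, 6% CO2. After 24 h attachment, treated 72 h with compound in Me2SO (0.1% final); media and compound renewed at 48 h. Viable cells by MTS reduction; triplicates per concentration.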

MDA-MB-231 [2] = test: Growth inhibition of retinoid-resistant MDA-MB-231 cells at 1 uM relative to control; assay type: functional; details: Homo sapiens; summary of the method: as §1
[3] = biological target: T1, Nuclear receptor subfamily 0 group B member 2 (Homo sapiens) (UniProt Q15466); test: Displacement of [5,5'-3H2]AHPN from recombinant human GST-SHP partner nuclear orphan receptor at 50 uM
T1 sequence (whole entry): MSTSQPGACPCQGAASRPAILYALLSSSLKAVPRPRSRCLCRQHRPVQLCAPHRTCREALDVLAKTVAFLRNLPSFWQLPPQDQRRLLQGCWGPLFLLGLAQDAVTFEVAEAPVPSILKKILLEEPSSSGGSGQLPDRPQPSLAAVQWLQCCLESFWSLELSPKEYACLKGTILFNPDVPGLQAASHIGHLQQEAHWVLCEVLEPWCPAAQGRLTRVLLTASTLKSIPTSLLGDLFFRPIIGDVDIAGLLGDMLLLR
Summary of the method: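 GST–human SHP fusion (150–500 ng) on glutathione-Sepharose beads preincubated on ice 45 min with unlabeled compound (50 µM final) in 0.4 mL binding buffer. [5,5′-3H2]AHPN (5 nM final) then added for 2 h at 4 °C. Beads washed, counted by scintillation directly or after elution with 50 mM NaHCO3/1% SDS.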

[4] = Growth inhibition of primary HMVE cells at 1 uM after 72 hrs; assay type: functional; details: Homo sapiens
Summary of the method: (§2)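 Primary HMVE cells, 1 × 10^4 per well in EGM-MV medium, incubated 1 h at 37 °C. Compound in Me2SO added, or Me2SO alone (0.5% final). After 72 h at 37 °C, cells detached with trypsin/EDTA and counted by hemocytometer; three replicates.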

DU-145 [5] = test: Growth inhibition of retinoid-resistant DU145 cells after 72 hrs; assay type: functional, cell-based; details: Homo sapiens, DU-145, 72 h; summary of the method: as §1
KG-1 [6] = test: Inhibition of cell proliferation in retinoid-resistant KG1 cells after 48 hrs; assay type: functional, cell-based; details: Homo sapiens, KG-1, 48 h
Summary of the method: (§3)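 KG-1 cells grown in RPMI-1640 with 5% heat-inactivated FBS and gentamycin, seeded in 3 mL medium plus 5% FBS, incubated overnight. Compound then added in Me2SO (0.1% final), cells incubated for the stated time, harvested and counted by hemocytometer.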

DU-145 [7] = test: Growth inhibition of retinoid-resistant DU145 cells at 1 uM relative to control; assay type: functional; details: Homo sapiens; summary of the method: as §1
KG-1 [8] = test: Induction of apoptosis in retinoid-resistant KG1 cells at 1 uM after 48 hrs; assay type: functional, Homo sapiens
Summary of the method: (§4)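 Apoptotic cells scored by acridine orange staining. KG-1, HL-60R or MDA-MB-231 cells seeded in medium with 5% FBS, incubated overnight, then exposed to compound in Me2SO (0.1% final) for the stated time.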

[9] = Growth inhibition of retinoid-resistant H292 cells after 72 hrs; assay type: functional, cell-based; details: Homo sapiens, NCI-H292, 72 h; summary of the method: as §1
[10] = biological target: T2, Tyrosine-protein phosphatase non-receptor type 11 (Homo sapiens, UniProt Q06124); test: Inhibition of SHP2 PTP by fluorescence spectroscopy
T2 sequence (Q06124 whole entry): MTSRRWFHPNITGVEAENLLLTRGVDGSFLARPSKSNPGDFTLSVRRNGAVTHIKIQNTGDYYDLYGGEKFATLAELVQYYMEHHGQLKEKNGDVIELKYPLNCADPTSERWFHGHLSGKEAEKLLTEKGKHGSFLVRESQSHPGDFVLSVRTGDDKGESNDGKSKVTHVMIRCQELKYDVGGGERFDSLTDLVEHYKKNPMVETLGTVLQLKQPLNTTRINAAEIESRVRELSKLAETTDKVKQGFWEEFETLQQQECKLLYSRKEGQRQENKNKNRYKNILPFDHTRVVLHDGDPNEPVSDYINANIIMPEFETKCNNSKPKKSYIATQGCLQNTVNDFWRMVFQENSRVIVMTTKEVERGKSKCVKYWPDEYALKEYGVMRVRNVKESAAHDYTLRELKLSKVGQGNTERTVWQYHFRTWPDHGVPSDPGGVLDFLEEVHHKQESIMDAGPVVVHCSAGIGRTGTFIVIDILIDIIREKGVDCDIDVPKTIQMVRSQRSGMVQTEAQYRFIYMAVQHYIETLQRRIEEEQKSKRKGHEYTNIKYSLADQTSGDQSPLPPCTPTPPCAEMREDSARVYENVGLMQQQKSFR

KG-1 [11] = test: Inhibition of cell proliferation in retinoid-resistant KG1 cells at 1 uM after 48 hrs relative to control; assay type: functional; details: Homo sapiens, KG-1, 48 h; summary of the method: as §3
[12] = biological target: Receptor-type tyrosine-protein phosphatase C, CD45 (Homo sapiens) (UniProt P08575); test: Inhibition of CD45 PTP at 10 uM relative to control by fluorescence spectrometry
KG-1 [13] = test: Growth inhibition of retinoid-resistant KG1 cells at 5 uM after 48 hrs; assay type: functional; details: Homo sapiens, KG-1, 48 h; summary of the method: as §3
KG-1 [14] = test: Induction of apoptosis in retinoid-resistant KG1 cells at 5 uM after 48 hrs; assay type: functional, Homo sapiens; summary of the method: as §4
MDA-MB-231 [15] = test: Growth inhibition of retinoid-resistant MDA-MB-231 cells after 72 hrs; assay type: functional, cell-based; details: Homo sapiens, MDA-MB-231, 72 h; summary of the method: as §1
MDA-MB-231 [16] = test: Induction of apoptosis in retinoid-resistant MDA-MB-231 cells at 2 uM after 96 hrs; assay type: functional, Homo sapiens
HMVE [17] = test: Inhibition of HMVE cell migration through Matrigel after 5 hrs; assay type: functional, cell-based; details: Homo sapiens
Summary of the method: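 Transwell inserts (8 µm pores) with undersides coated with Matrigel (30 µg/mL), blocked with 1% BSA. HMVE cells from 80% confluent cultures, released enzyme-free, were placed in inserts with compound (0.05–500 nM) or Me2SO (0.01% final). After 5 h at 37 °C, cells on underside fixed, stained with Diff-Quick and counted in three high-power fields per well; mean ± SD of three replicates.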

[18] = Inhibition of HMVE cell proliferation at 0.5 uM relative to control; assay type: functional; details: Homo sapiens
[19] = Growth inhibition of primary HMVE cells after 72 hrs; assay type: functional, cell-based; details: Homo sapiens; summary of the method: as §2
HMVE [20] = test: Induction of apoptosis in HMVE cells assessed as increase in oligonucleosome levels after 20 hrs by ELISA; assay type: functional, cell-based; details: Homo sapiens
Summary of the method: (§5)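 HMVE cells (6 × 10^4 per well) seeded in EGM-MV, incubated 6 h at 37 °C. Then treated 20 h with compound (10–500 nM), 1.0 µM doxorubicin or Me2SO (0.5% final). Cytoplasmic histone-associated DNA fragments in lysate supernatant measured by Cell Death Detection ELISA; triplicates.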

[21] = Induction of apoptosis in HMVE cells at 0.5 uM after 20 hrs relative to adriamycin; assay type: functional, Homo sapiens; summary of the method: as §5
[22] = Antiproliferative activity against HMVE cells; assay type: functional, cell-based; details: Homo sapiens
HMVE [23] = test: Inhibition of HMVE cell tubule formation in Matrigel after 18 hrs; assay type: functional, cell-based; details: Homo sapiens
Summary of the method: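 Trypsinized HMVE cells (5 × 10^4 per well in EGM-MV) plated on gelled Matrigel, held 1 h at 37 °C, then exposed 18 h at 37 °C to 0.25 or 1.0 µM compound or Me2SO (0.05% final). Total tube length measured from phase-contrast images, four random fields per well, three replicates.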

MDA-MB-231 [24] = test: Induction of apoptosis in MDA-MB-231 cells at 1 uM after 96 hrs; assay type: functional, Homo sapiens; summary of the method: as §4

Receptor-type tyrosine-protein phosphatase C, CD45 (Homo sapiens), sequence (P08575 whole entry, looked up): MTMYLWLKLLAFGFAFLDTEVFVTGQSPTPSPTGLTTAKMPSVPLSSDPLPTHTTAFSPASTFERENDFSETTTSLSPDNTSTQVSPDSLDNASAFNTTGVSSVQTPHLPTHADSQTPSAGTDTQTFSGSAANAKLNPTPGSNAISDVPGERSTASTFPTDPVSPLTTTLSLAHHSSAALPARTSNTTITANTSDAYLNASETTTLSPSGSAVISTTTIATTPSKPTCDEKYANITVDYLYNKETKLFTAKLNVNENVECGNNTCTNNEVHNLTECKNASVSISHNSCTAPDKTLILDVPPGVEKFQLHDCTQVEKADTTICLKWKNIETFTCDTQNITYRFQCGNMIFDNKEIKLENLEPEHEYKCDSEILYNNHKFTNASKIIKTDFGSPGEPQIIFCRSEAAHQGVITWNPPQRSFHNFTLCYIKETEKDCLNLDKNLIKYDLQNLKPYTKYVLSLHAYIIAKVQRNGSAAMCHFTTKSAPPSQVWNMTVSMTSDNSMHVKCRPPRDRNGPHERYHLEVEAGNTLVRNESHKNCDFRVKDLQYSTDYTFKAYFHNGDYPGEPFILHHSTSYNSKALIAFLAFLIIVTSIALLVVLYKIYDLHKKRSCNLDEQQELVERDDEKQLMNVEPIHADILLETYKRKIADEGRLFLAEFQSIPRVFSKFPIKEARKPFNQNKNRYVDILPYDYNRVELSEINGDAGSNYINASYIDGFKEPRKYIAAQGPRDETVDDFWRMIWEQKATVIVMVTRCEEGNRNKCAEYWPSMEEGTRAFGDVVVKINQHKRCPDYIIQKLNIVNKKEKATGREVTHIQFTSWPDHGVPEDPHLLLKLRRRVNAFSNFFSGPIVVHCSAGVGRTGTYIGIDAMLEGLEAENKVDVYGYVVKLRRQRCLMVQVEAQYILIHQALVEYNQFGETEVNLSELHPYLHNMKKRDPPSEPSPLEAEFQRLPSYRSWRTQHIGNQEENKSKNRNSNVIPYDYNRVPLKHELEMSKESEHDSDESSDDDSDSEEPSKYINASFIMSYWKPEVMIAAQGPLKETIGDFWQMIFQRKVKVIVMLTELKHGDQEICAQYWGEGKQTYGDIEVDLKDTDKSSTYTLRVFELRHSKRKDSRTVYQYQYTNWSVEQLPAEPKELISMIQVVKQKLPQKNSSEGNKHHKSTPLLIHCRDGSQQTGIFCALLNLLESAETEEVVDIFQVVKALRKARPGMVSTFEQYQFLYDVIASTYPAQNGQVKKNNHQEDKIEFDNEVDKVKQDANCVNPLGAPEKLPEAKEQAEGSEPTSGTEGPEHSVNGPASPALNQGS

| Structure (SMILES) | inhibition at 1 µM [1] [%] | inhibition at 1 µM (MDA-MB-231 [2]) [%] | Activity [3] [%] | IC50 (DU-145 [5]) [nM] | IC50 (KG-1 [6]) [nM] | inhibition at 1 µM (DU-145 [7]) [%] | Activity (KG-1 [8]) [%] | IC50 [9] [nM] | inhibition at 1 µM (KG-1 [11]) [%] | inhibition at 5 µM (KG-1 [13]) [%] | Activity (KG-1 [14]) [%] | IC50 (MDA-MB-231 [15]) [nM] | also measured |
| --- | --- | --- | --- | --- | --- | --- | --- | --- | --- | --- | --- | --- | --- |
| O=C1NC(=O)/C(=C/c2ccc(-c3ccc(O)c(C45CC6CC(CC(C6)C4)C5)c3)c(Cl)c2)S1 | 17 | 0 | 37 | 3700 | 14000 | 17 | 8 | 3600 | 28 | 41 | 10 | 18000 | inhibition at 1 µM [4]: 30%; IC50 [10]: 2200 nM; inhibition [12]: 53% |
| O=C(O)c1cccc2c(-c3ccc(O)c(C45CC6CC(CC(C6)C4)C5)c3)cccc12 | – | – | – | – | – | – | – | – | – | – | – | – | Activity (MDA-MB-231 [16]): 4% |
| O=C(O)/C=C/c1ccc(-c2ccc(O)c(C34CC5CC(CC(C5)C3)C4)c2)c(Cl)c1 | 79 | 32 | 87 | 500 | 300 | 76 | 30 | 400 | 44 | 67 | 55 | 1800 | Activity (HMVE [17]): inactive; inhibition at 0.5 µM [18]: 60%; IC50 [19]: 300 nM; Activity (HMVE [20]): Dose-dependent effect; Activity [21]: 64%; IC50 [22]: 300 nM; Activity (HMVE [23]): inactive; Activity (MDA-MB-231 [24]): 43% |
